≈ marks a conversion by molar mass, not a printed value.
Assays:
Format in all cases: functional
[1] = system: Aspergillus fumigatus; test: Antimicrobial activity against Aspergillus fumigatus isolate 12 after 48 hrs by Etest; details: isolate 12, 48 h
In short: (§1)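 Posaconazole Etest strips placed on RPMI 1640 agar with 2% glucose, pH 7.0, and run per the strip maker's instructions. Incubation at 35°C, with the MIC read at 24 h and at 48 h.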

[2] = system: Aspergillus fumigatus; test: Antimicrobial activity against Aspergillus fumigatus isolate 11 after 48 hrs by Etest; details: isolate 11, 48 h; in short: as §1
[3] = system: Aspergillus fumigatus; test: Antimicrobial activity against Aspergillus fumigatus isolate 3 by CLSI M38-A2 broth microdilution method
In short: (§2)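 Reference broth microdilution per CLSI M38-A2. MIC read as absence of visible growth at 48 h. C. parapsilosis ATCC 22019 and C. krusei ATCC 6258 QC strains run in each test session.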

[4] = system: Aspergillus fumigatus; test: Antimicrobial activity against Aspergillus fumigatus isolate 46 after 48 hrs by Etest; details: isolate 46, 48 h
[5] = system: Aspergillus fumigatus; test: Antimicrobial activity against Aspergillus fumigatus isolate 3 by oxygen consumption method
In short: (§3)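 Conidial suspension in RPMI 1640 broth, 1.5 ml, with two drug concentrations (0.25 and 2 μg/ml). Tubes agitated 12 h at 37°C in a biological oxygen monitor. Available oxygen monitored continuously and quantified to assign the MIC.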

[6] = system: Aspergillus fumigatus; test: Antimicrobial activity against Aspergillus fumigatus isolate 34 after 24 hrs by Etest; details: isolate 34, 24 h
In short: (§4)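 Posaconazole Etest strips on RPMI 1640 agar with 2% glucose, pH 7.0, run per the strip maker's instructions. Incubated at 35°C. MIC read at 24 h and at 48 h, matching the time in each line.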

[7] = system: Aspergillus fumigatus; test: Antimicrobial activity against Aspergillus fumigatus isolate 18 by oxygen consumption method
In short: (§5)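 Conidial suspension in RPMI 1640 broth with posaconazole at 0.25 and 2 μg/ml. Tubes agitated 12 h at 37°C in a biological oxygen monitor. Available oxygen was monitored continuously, and the MIC was assigned from the oxygen quantification.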

[8] = system: Aspergillus fumigatus; test: Antimicrobial activity against Aspergillus fumigatus isolate 26 by CLSI M38-A2 broth microdilution method; in short: as §2
[9] = system: Aspergillus fumigatus; test: Antimicrobial activity against Aspergillus fumigatus isolate 20 after 24 hrs by Etest; details: isolate 20, 24 h; in short: as §1
[10] = system: Aspergillus fumigatus; test: Antimicrobial activity against Aspergillus fumigatus isolate 35 by CLSI M38-A2 broth microdilution method
In short: (§6)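 CLSI M38-A2 broth microdilution with posaconazole. MIC taken as the lowest concentration with no visible growth at 48 h. C. parapsilosis ATCC 22019 and C. krusei ATCC 6258 were included as QC strains in every run.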

[11] = system: Aspergillus fumigatus; test: Antimicrobial activity against Aspergillus fumigatus isolate 27 after 24 hrs by Etest; details: isolate 27, 24 h
In short: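 Etest strips on RPMI 1640 agar with 2% glucose, pH 7.0, run per manufacturer's instructions. Incubated at 35°C; MIC read at 24 h.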

[12] = system: Aspergillus fumigatus; test: Antimicrobial activity against Aspergillus fumigatus isolate 46 by CLSI M38-A2 broth microdilution method
[13] = system: Aspergillus fumigatus; test: Antimicrobial activity against Aspergillus fumigatus isolate 39 by oxygen consumption method
In short: (§7)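 Conidial suspension in RPMI 1640 broth, tested at two posaconazole levels (0.25 and 2 μg/ml). Agitated for 12 h at 37°C in a biological oxygen monitor. MIC derived from continuous monitoring and quantification of the available oxygen.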

[14] = system: Aspergillus fumigatus; test: Antimicrobial activity against Aspergillus fumigatus isolate 37 by CLSI M38-A2 broth microdilution method; in short: as §6
[15] = system: Aspergillus fumigatus; test: Antimicrobial activity against Aspergillus fumigatus isolate 47 after 24 hrs by Etest; details: isolate 47, 24 h
[16] = system: Aspergillus fumigatus; test: Antimicrobial activity against Aspergillus fumigatus isolate 35 by oxygen consumption method; in short: as §7
[17] = system: Aspergillus fumigatus; test: Antimicrobial activity against Aspergillus fumigatus isolate 36 by oxygen consumption method; in short: as §7
[18] = system: Aspergillus fumigatus; test: Antimicrobial activity against Aspergillus fumigatus isolate 28 by oxygen consumption method; in short: as §3
[19] = system: Aspergillus fumigatus; test: Antimicrobial activity against Aspergillus fumigatus isolate 8 after 48 hrs by Etest; details: isolate 8, 48 h
[20] = system: Aspergillus fumigatus; test: Antimicrobial activity against Aspergillus fumigatus isolate 6 by oxygen consumption method
[21] = system: Aspergillus fumigatus; test: Antimicrobial activity against Aspergillus fumigatus isolate 36 after 48 hrs by Etest; details: isolate 36, 48 h; in short: as §4
[22] = system: Aspergillus fumigatus; test: Antimicrobial activity against Aspergillus fumigatus isolate 16 by oxygen consumption method; in short: as §5
[23] = system: Aspergillus fumigatus; test: Antimicrobial activity against Aspergillus fumigatus isolate 26 by oxygen consumption method; in short: as §3
[24] = system: Aspergillus fumigatus; test: Antimicrobial activity against Aspergillus fumigatus isolate 15 by CLSI M38-A2 broth microdilution method
In short: (§8)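 Posaconazole broth microdilution follows CLSI M38-A2. The MIC is the lowest concentration with no visible growth at 48 h. Candida parapsilosis ATCC 22019 and Candida krusei ATCC 6258 were included as QC strains in every run.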

[25] = system: Aspergillus fumigatus; test: Antimicrobial activity against Aspergillus fumigatus isolate 38 by oxygen consumption method; in short: as §7
[26] = system: Aspergillus fumigatus; test: Antimicrobial activity against Aspergillus fumigatus isolate 17 after 48 hrs by Etest; details: isolate 17, 48 h; in short: as §1
[27] = system: Aspergillus fumigatus; test: Antimicrobial activity against Aspergillus fumigatus isolate 20 by CLSI M38-A2 broth microdilution method; in short: as §2
[28] = system: Aspergillus fumigatus; test: Antimicrobial activity against Aspergillus fumigatus isolate 15 after 48 hrs by Etest; details: isolate 15, 48 h; in short: as §1
[29] = system: Aspergillus fumigatus; test: Antimicrobial activity against Aspergillus fumigatus isolate 27 after 48 hrs by Etest; details: isolate 27, 48 h
In short: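 Etest strips on RPMI 1640 agar with 2% glucose, pH 7.0, run per manufacturer's instructions. Incubated at 35°C; MIC read at 48 h.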

[30] = system: Aspergillus fumigatus; test: Antimicrobial activity against Aspergillus fumigatus isolate 4 after 24 hrs by Etest; details: isolate 4, 24 h; in short: as §4
[31] = system: Aspergillus fumigatus; test: Antimicrobial activity against Aspergillus fumigatus isolate 14 after 48 hrs by Etest; details: isolate 14, 48 h; in short: as §1
[32] = system: Aspergillus fumigatus; test: Antimicrobial activity against Aspergillus fumigatus isolate 5 after 24 hrs by Etest; details: isolate 5, 24 h
[33] = system: Aspergillus fumigatus; test: Antimicrobial activity against Aspergillus fumigatus isolate 19 by oxygen consumption method; in short: as §5
[34] = system: Aspergillus fumigatus; test: Antimicrobial activity against Aspergillus fumigatus isolate 40 after 48 hrs by Etest; details: isolate 40, 48 h; in short: as §4
[35] = system: Aspergillus fumigatus; test: Antimicrobial activity against Aspergillus fumigatus isolate 1 by oxygen consumption method; in short: as §5
[36] = system: Aspergillus fumigatus; test: Antimicrobial activity against Aspergillus fumigatus isolate 18 by CLSI M38-A2 broth microdilution method; in short: as §8
[37] = system: Aspergillus fumigatus; test: Antimicrobial activity against Aspergillus fumigatus isolate 41 after 24 hrs by Etest; details: isolate 41, 24 h; in short: as §4
[38] = system: Aspergillus fumigatus; test: Antimicrobial activity against Aspergillus fumigatus isolate 45 by oxygen consumption method
[39] = system: Aspergillus fumigatus; test: Antimicrobial activity against Aspergillus fumigatus isolate 9 by CLSI M38-A2 broth microdilution method
[40] = system: Aspergillus fumigatus; test: Antimicrobial activity against Aspergillus fumigatus isolate 27 by CLSI M38-A2 broth microdilution method; in short: as §2
[41] = system: Aspergillus fumigatus; test: Antimicrobial activity against Aspergillus fumigatus isolate 1 by CLSI M38-A2 broth microdilution method; in short: as §8
[42] = system: Aspergillus fumigatus; test: Antimicrobial activity against Aspergillus fumigatus isolate 9 after 48 hrs by Etest; details: isolate 9, 48 h
[43] = system: Aspergillus fumigatus; test: Antimicrobial activity against Aspergillus fumigatus isolate 20 by oxygen consumption method; in short: as §3
[44] = system: Aspergillus fumigatus; test: Antimicrobial activity against Aspergillus fumigatus isolate 49 after 24 hrs by Etest; details: isolate 49, 24 h
[45] = system: Aspergillus fumigatus; test: Antimicrobial activity against Aspergillus fumigatus isolate 49 by oxygen consumption method

`CC[C@@H]([C@H](C)O)n1ncn(-c2ccc(N3CCN(c4ccc(OC[C@@H]5CO[C@@](Cn6cncn6)(c6ccc(F)cc6F)C5)cc4)CC3)cc2)c1=O` [POSACONAZOLE] gave an MIC [1] of 0.5 µg/mL (≈ 0.713 µM), an MIC [2] of 0.25 µg/mL (≈ 0.357 µM) and an MIC [3] of 1 µg/mL (≈ 1.43 µM). For the same compound, the MIC [4] was 0.125 µg/mL (≈ 0.178 µM), the MIC [5] was ≥ 0.5 µg/mL and the MIC [6] was ≤ 0.03 µg/mL. The MIC [7] was ≤ 0.25 µg/mL, the MIC [8] was 0.125 µg/mL (≈ 0.178 µM) and the MIC [9] was 0.25 µg/mL (≈ 0.357 µM). It also gave an MIC [10] of 0.125 µg/mL (≈ 0.178 µM), an MIC [11] of 0.125 µg/mL (≈ 0.178 µM) and an MIC [12] of 0.125 µg/mL (≈ 0.178 µM). For the same compound, the MIC [13] was ≥ 0.5 µg/mL, the MIC [14] was 0.125 µg/mL (≈ 0.178 µM) and the MIC [15] was ≤ 0.03 µg/mL. The MIC [16] was ≤ 0.25 µg/mL, the MIC [17] was ≤ 0.25 µg/mL and the MIC [18] was ≤ 0.25 µg/mL. The MIC [19] was 0.25 µg/mL (≈ 0.357 µM), the MIC [20] was ≤ 0.25 µg/mL and the MIC [21] was 0.06 µg/mL (≈ 0.0856 µM). For the same compound, the MIC [22] was ≥ 0.5 µg/mL, the MIC [23] was ≥ 0.5 µg/mL and the MIC [24] was 0.06 µg/mL (≈ 0.0856 µM). For the same compound, the MIC [25] was ≤ 0.25 µg/mL, the MIC [26] was 0.25 µg/mL (≈ 0.357 µM) and the MIC [27] was 0.125 µg/mL (≈ 0.178 µM). For the same compound, the MIC [28] was 0.06 µg/mL (≈ 0.0856 µM), the MIC [29] was 0.25 µg/mL (≈ 0.357 µM) and the MIC [30] was 0.125 µg/mL (≈ 0.178 µM). For the same compound, the MIC [31] was 0.5 µg/mL (≈ 0.713 µM), the MIC [32] was 4 µg/mL (≈ 5.71 µM) and the MIC [33] was ≥ 0.5 µg/mL. The MIC [34] was 0.25 µg/mL (≈ 0.357 µM), the MIC [35] was ≥ 0.5 µg/mL and the MIC [36] was 0.125 µg/mL (≈ 0.178 µM). For the same compound, the MIC [37] was ≤ 0.03 µg/mL, the MIC [38] was ≥ 0.5 µg/mL and the MIC [39] was 0.25 µg/mL (≈ 0.357 µM). It also gave an MIC [40] of 0.125 µg/mL (≈ 0.178 µM), an MIC [41] of 1 µg/mL (≈ 1.43 µM) and an MIC [42] of 0.5 µg/mL (≈ 0.713 µM). For the same compound, the MIC [43] was ≤ 0.25 µg/mL, the MIC [44] was 0.5 µg/mL (≈ 0.713 µM) and the MIC [45] was ≥ 0.5 µg/mL.
